Source: ChEMBL document CHEMBL4513216, “Probing the Open Global Health Chemical Diversity Library for Multistage-Active Starting Points for Next-Generation Antimalarials” (ACS Infect Dis, 2020)

Assay: Toxicity liver stage against HepG2, at 10uM
Assay type: cell-based
Design: test concentration 10 uM, cell line HepG2-A16-CD81EGFP
Settings: human, HepG2-A16-CD81EGFP cells; read-out: INHIBITION
In short: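 Uninfected HepG2-A16-CD81EGFP cells, 3 × 10^3 per well, 1536-well, plated on prespotted compound at 10 μM final, parasite-free screening media added to match infected plates; puromycin 10 μM positive, DMSO 0.5% negative; run in parallel with 48 h PbLuc assay at 37 °C, 5% CO2; viability by CellTiter-Glo luminescence, normalized to controls.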

Row | Structure (SMILES) | cytotoxicity at 10 µM
1 | O=C(NCCSC1CCCC1)c1cc(C2CC2)on1 | 0.459%
2 | CN1CCC(CNC(=O)c2cccc(C(F)(F)F)c2)c2ccccc21 (configuration not stated) | 17.4%
3 | COC(=O)[C@H]1CN(C(=O)NC(C)C)CCN1C(=O)C1CCCCC1 | 1.35%
4 | CCc1ccc(NC(=O)c2cnc(N3CCCC3)nc2C)cc1 | 0.709%
5 | CCOC(=O)[C@@H]1[C@@H](c2ccccc2)CN2CCN(S(C)(=O)=O)C[C@H]12 | 0.227%
6 | Cn1nc2c(c1NC(=O)c1ccc(Cl)s1)CCC2 | -1.51%
7 | Cc1nccn1-c1ccc(C(=O)NCC(F)(F)F)nn1 | -2.35%
8 | CCN1C[C@H]2CCN(Cc3ccncc3)C(=O)[C@@H]2C1 | 5.53%
9 | CCN1C(=O)CCCC12CCCN(C(=O)c1ccsc1)C2 (configuration not stated) | -153%
10 | O=S(=O)(C1CC1)N1CCOC2(CCCN(c3cccc(F)c3)C2)C1 (configuration not stated) | 8.46%
11 | CN(C)C(=O)CNC(=O)c1ccc2c(-c3nccs3)noc2c1 | 7.19%
12 | COCCO[C@H]1CCN(Cc2ccoc2)[C@H]1Cc1cccnc1 | -3.85%
13 | O=C(NCC1CCCO1)c1nc2c(s1)CCCN2Cc1ccccc1 (configuration not stated) | 1.84%
14 | Cc1ccc(C(=O)N2C[C@H]3CN(Cc4csc(C)n4)C[C@H]3C2)cn1 | -143%
15 | CCCS(=O)(=O)N1CC[C@@H]2[C@@H]1CC(=O)N2Cc1csc(C)n1 | -134%
16 | O=C1CCCN1Cc1ncn2c1CN(C(=O)NC1CCCC1)CCC2 | -147%
17 | COCc1cnc2n1CCN(C(=O)C1=CCCC1)C2C (configuration not stated) | 2.75%
18 | CNC(=O)C1Cn2ccnc2C2(CCN(c3ccc(C)nn3)CC2)O1 (configuration not stated) | -137%
19 | O=C1CC(c2ccc(C(=O)O)cc2)c2ncn(-c3ccccc3Cl)c2N1 (configuration not stated) | 2.03%
20 | CCOc1ccc(Oc2cc(N)ccn2)cc1 | 2.9%
21 | O=C(Nc1cc(-c2ccncc2)no1)C1CC1 | -4.18%
22 | COCCc1ncc(CNC2(c3ccc(Cl)cc3)CC2)cn1 | -17.3%
23 | CC(C)NC(=O)C1CCc2nnc(CNC(=O)c3cccnc3)n21 (configuration not stated) | 6.94%

Row | Structure (SMILES) | cytotoxicity at 10 µM
24 | Cc1nc(C2CCN(S(=O)(=O)c3ccc4c(c3)CCC4)CC2)n[nH]1 | -1.24%
25 | CN(CC(O)C1CC1)C(=O)Nc1cc(F)cc(Br)c1 (configuration not stated) | -3.85%
26 | CC(SCCC(=O)NC(N)=O)c1ccc(F)cc1F (configuration not stated) | 0.936%
27 | COc1nc(N2CCN(C(C)=O)CC2)ncc1Br | 0.27%
28 | Cc1cc(CC(C)NC(=O)c2n[nH]c3c2CCC3)n[nH]1 (configuration not stated) | -144%
29 | NC(=O)C(NC1CCN(CC2CCCCC2)CC1)c1ccc(F)cc1 (configuration not stated) | -5.14%
30 | CCN1CC(COC(=O)c2ccc(N(C)C)cc2F)CC1=O (configuration not stated) | 2.38%
31 | O=C(Cc1csc(-c2ccoc2)n1)NCCCN1CCCCC1 | 12.6%
32 | Cc1nn(C(C)(C)C)c(=O)n1CC(=O)NC(C)(C)C | 1.45%
33 | NC(=O)CC1CCN(C(=O)c2cnc(-c3ccccc3F)s2)CC1 | -0.608%
34 | Cc1cc(N2CCc3c(nc(C(C)C)n3C)C2)nc(N)n1 | -6.79%
35 | COc1cccc(NC(=O)NC(C)c2ccc3c(c2)CC(=O)N3)c1 (configuration not stated) | -3.49%
36 | CC(C)(C)S(=O)(=O)CCNC1CSCCc2ccccc21 (configuration not stated) | -2.35%
37 | OCCNC1CSCCc2ccccc21 (configuration not stated) | -1.44%
38 | CCC(C)(NCc1cccc(NC(C)=O)c1)c1nc(C)cs1 (configuration not stated) | -2.27%
39 | CC(=O)N1CCN(C(=O)NCc2ccccc2Cn2cncn2)CC1 | 0.0453%
40 | O=C(CSc1ccc2c(c1)OCCO2)NS(=O)(=O)c1ccccc1Br | -4.62%
41 | NC(=O)CSc1ccccc1NC(=O)C1CCCC1 | -135%
42 | Cc1nnc2n1CCN(C(=O)c1cn(-c3ccccc3)nn1)C2 | -146%
43 | Cc1nc2cc(O)nn2c(C)c1CCC(=O)N(C)CCC(C)C | -146%
44 | COC1CCN(C(=O)c2cc(-c3ccc(Cl)cc3)on2)CC1 | -0.885%
45 | CN(C(=O)Cc1ccc2c(c1)OCCO2)C1CCCCC1 | 2.89%
46 | O=C(CCNS(=O)(=O)c1cccnc1)N1CCCCC1 | -6.13%

Row | Structure (SMILES) | cytotoxicity at 10 µM
47 | COc1ccc(CNC(=O)CNc2ccccc2OC)cc1 | -2.25%
48 | Cn1ccnc1CCNC(=O)NCCC1CCCCO1 (configuration not stated) | -1.94%
49 | Cc1cc(NCC(=O)N(C)Cc2cccs2)c(C(N)=O)cc1F | 0.83%
50 | O=C(NC1CC1)NC(c1ccc(F)cc1)C1CC1 (configuration not stated) | -0.158%
51 | Cn1ccc(C(=O)N2CCN(Cc3ccccc3F)CC2)cc1=O | -1.44%
52 | CC(=O)Nc1ccc2nn(C(C)C)cc2c1 | -145%
53 | CCN(C(=O)CN1CCCC1c1ccc(F)cc1)c1ccccc1C (configuration not stated) | 5.42%
54 | CC(C)c1cccc(-n2cc(O)c(C(=O)O)n2)c1 | -4.49%
55 | O=C(C(NCc1cccc(F)c1F)c1ccccc1)N1CCOCC1 (configuration not stated) | 8.61%
56 | CCC(=O)NC1CCCN(C(=O)Nc2cccc(COC(C)C)c2)C1 (configuration not stated) | 7.96%
57 | Cc1cccnc1NC(=O)C1CCN(C(=O)C(C)C)CC1 | 6.7%
58 | COc1ccc(Br)cc1CCC(=O)N1CCCC(O)C1 (configuration not stated) | 5.66%
59 | Cc1cccnc1C(NC(=O)CNC(=O)c1ccoc1C)C(C)C (configuration not stated) | 2.45%
60 | CC(C)CS(=O)(=O)NC(=O)c1ccc2c(c1)ncn2C | -9.94%
61 | CC(C)(CNc1ccc2ccc(F)cc2n1)NS(C)(=O)=O | -7.04%
62 | O=S(=O)(Cc1cccc2cccnc12)NC(CO)c1ccco1 (configuration not stated) | 4.22%
63 | CCc1nc(CNc2ccc(F)cc2I)no1 | 3.36%
64 | Cc1cc2c(cc1C)C(NCc1nnc3n1CCCCC3)CCCO2 (configuration not stated) | 0.873%
65 | N#Cc1cccnc1NCCNC(=O)N1CCCC(C(F)(F)F)C1 (configuration not stated) | -3.76%
66 | CN(CCN1CCOCC1)C(=O)CCCc1ccccc1 | -8.28%
67 | CC1CCc2n[nH]c(C(=O)NCCc3ccco3)c2C1 (configuration not stated) | -6.63%
68 | CCc1ncc(CN2CCN(c3cc(NC4CC4)nc(N)n3)CC2)cn1 | -3.44%
69 | N[C@H]1CCCN(C(=O)c2cnc(COc3ccccc3)nc2O)C1 | 1.67%

Row | Structure (SMILES) | cytotoxicity at 10 µM
70 | CCn1c(C2CCCN(Cc3ccnc4ccccc34)C2)nn(C)c1=O (configuration not stated) | -5.92%
71 | CCn1ncnc1CN1CCc2[nH]cnc2C1Cc1ccccc1 (configuration not stated) | -4.94%
72 | CN1CCN(C[C@@H]2CN(Cc3c(Cl)cncc3Cl)C[C@@H]2CO)CC1 | -124%
73 | Cc1cccc(C(C(=O)NCCn2cccc2)N(C)C)c1 (configuration not stated) | -9.12%
74 | CCc1cnc(C)nc1NCCN1CCOCC1 | -2.66%
75 | Cc1ncsc1C(=O)NCc1cc2n(n1)CCN(C(=O)N(C)C)C2 | -5.62%
76 | CCN(Cc1ccncc1)C(=O)c1cn(CC2CCCNC2)nn1 (configuration not stated) | 5.35%
77 | CCN(Cc1ccncc1)C(=O)c1cn(CCC2CCCCC2)nn1 | 10.5%
78 | CC(=O)N[C@@H]1CN(C(=O)c2cc(C)oc2C)C[C@H]1c1ccc(C)o1 | -10.6%
79 | COc1nccnc1N1CCC2(CC1)C(=O)N(C)c1ccccc12 | -4.89%
80 | O=C(C1CCC1)N1CCN(Cc2cccnc2)[C@H]2CS(=O)(=O)C[C@H]21 | 1.02%
81 | Cc1cnccc1NCCNC1CCN(CC(C)C)CC1 | -10%
82 | Cc1ccc2nc(CN3CCCCC3CCN3CCOCC3)cn2c1 (configuration not stated) | 3.28%
83 | O=C(Nc1ccc(F)cc1)C1CNCCN1C(=O)CCc1cccnc1 (configuration not stated) | 2.06%
84 | O=C(NCc1ccccn1)c1cc2n(n1)CCNC2 | 1.19%
85 | CN1CCN(Cc2nc3c(s2)CCCC3)[C@H]2CS(=O)(=O)C[C@H]21 | 2.81%
86 | COc1ccccc1N1CCN(C(=O)Cn2nccc2C)CC1(C)C | 11.8%
87 | O=C(CN1CC(c2ccccc2)CC1=O)N1CCN(c2nccs2)CC1 (configuration not stated) | -1.7%
88 | CCc1ccc(-c2cn(CCSc3ncn[nH]3)nn2)nc1 | -0.89%
89 | CS(=O)(=O)N1CCCCC1CCc1ccc(O)cc1 (configuration not stated) | -0.311%
90 | CCc1nc(CN(C)Cc2nc(-c3ccccc3Cl)oc2C)no1 | -8.83%
91 | CNc1cc(-c2nc(CCN3CCCC3=O)no2)ccn1 | 7.46%
92 | CC(=O)N1CCCC1C(=O)NCCOc1c(C)cccc1C (configuration not stated) | -24.1%

Row | Structure (SMILES) | cytotoxicity at 10 µM
93 | CCc1nc2n(n1)CC(NCc1cc(OC)c3c(c1)OCO3)CC2 (configuration not stated) | 4.23%
94 | Cc1csc(CNC(=O)N(C)Cc2ccncc2)n1 | -10.8%
95 | Cc1cccc(C)c1OCC(=O)NS(=O)(=O)c1c(C)noc1C | -2.28%
96 | Cc1ccc(CC(=O)N2CCC(Nc3cccnn3)CC2)s1 | -7.01%
97 | O=C(c1cc2c(s1)CCC2)N1CCCC1c1noc(C2CC2)n1 (configuration not stated) | -8.18%
98 | Cc1cc(C)c(CNC(=O)NCc2ccc3c(c2)OCCO3)c(=O)[nH]1 | -11.6%
99 | N#CC1(C(=O)N2CCCN(Cc3cscn3)CC2)CCCCC1 | -2.54%
100 | Cc1nc(C)n(CC2CCCCN2Cc2cn3ccccc3n2)n1 (configuration not stated) | -4.47%
101 | COc1ccc(S(=O)(=O)N2CCc3ccc(Cl)cc32)cc1C(=O)O | -11.6%
102 | COc1ccnc(N2CCN(C(=O)Cc3csc(C)n3)CC2)n1 | -15.6%
103 | CCN(Cc1ccc2c(c1)OCO2)C(=O)NCc1nc(C)cs1 | 7.47%
104 | Cc1cccc(-c2nc(C)nn2CC(=O)N(C)C2CC2)c1 | -19.8%
105 | C/C(=C\c1ccccc1)CN1CCCC(c2nnc3n2CCNCC3)C1 (configuration not stated) | 6.97%
106 | CN(C)c1ncc(I)c(C2CCCN2C)n1 (configuration not stated) | 3.7%
107 | O=C(c1cccnc1)N1C[C@H]2CN(Cc3cccc(F)c3)C(=O)[C@H]2C1 | -78.9%
108 | c1ccc(CN2CC[C@H]3CO[C@H](CNc4ncccn4)[C@H]3C2)cc1 | -5.87%
109 | Cc1noc(C)c1CNCC1COCc2c(-c3ccsc3)nnn2C1 (configuration not stated) | 5.74%
110 | COCCN1C2(CCN(CC3CC3)C2)c2ccccc2S1(=O)=O (configuration not stated) | -130%
111 | O=C(N1CCCC1)N1C[C@@H](OCc2cccnc2)[C@H]2OCCC[C@H]21 | 4.85%
112 | CN(C)C(=O)N1C[C@@H]2CC[C@H]1CN(C1Cc3ccccc3C1)C2 | -0.581%
